In ChEMBL document CHEMBL1806473, “Structure-based optimization of click-based histone deacetylase inhibitors” (Eur J Med Chem, 2011):

Legend:
Histone deacetylase = experiment: Inhibition of HDAC in human HeLa cells using Ac-Arg-Gly-Lys(Ac)-AMC as fluorescent substrate after 20 mins by fluorescence assay; format: cell-based
HL-60(TB) = experiment: Antiproliferative activity against human HL-60(TB) cells by SRB assay; format: functional
Method in brief: (§1)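 Tested in the NCI in vitro disease-oriented human tumour cell line screen, with screening performed by NCI. Growth was read by SRB signal over the drug incubation period at five concentrations: 100, 10, 1.0, 0.1 and 0.01 μM. GI50 is the concentration that reduces growth of treated cells to half that of control cells.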

MOLT-4 [1] = experiment: Antiproliferative activity against human MOLT4 cells by SRB assay; format: functional
Method in brief: (§2)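 Tested in the NCI in vitro human tumor cell line screen, run by the National Cancer Institute. Each compound was given at five concentrations (100, 10, 1.0, 0.1 and 0.01 μM). GI50 is the drug concentration that reduces growth of treated cells to half that of control cells during drug incubation, judged from the SRB signal.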

RPMI-8226 = experiment: Antiproliferative activity against human RPMI8226 cells by SRB assay; format: functional; method in brief: as §2
SR = experiment: Antiproliferative activity against human SR cells by SRB assay; format: functional
Method in brief: (§3)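 Cell growth was tested in the NIH in vitro disease-oriented human tumor cell line screen, which NCI ran for these compounds. Compounds were tested at five concentrations (100, 10, 1.0, 0.1 and 0.01 μM), and growth was read by SRB signal. GI50 is the drug concentration that reduces growth of treated cells to half that of control cells during drug incubation.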

EKVX [2] = experiment: Antiproliferative activity against human EKVX cells by SRB assay; format: functional; method in brief: as §2
HOP-62 [3] = experiment: Antiproliferative activity against human HOP62 cells by SRB assay; format: functional; method in brief: as §2
NCI-H226 [4] = experiment: Antiproliferative activity against human NCI-H226 cells by SRB assay; format: functional; method in brief: as §2
NCI-H23 = experiment: Antiproliferative activity against human NCI-H23 cells by SRB assay; format: functional; method in brief: as §2
NCI-H522 [5] = experiment: Antiproliferative activity against human NCI-H522 cells by SRB assay; format: functional; method in brief: as §2
COLO 205 = experiment: Antiproliferative activity against human COLO205 cells by SRB assay; format: functional; method in brief: as §2
HCC 2998 [6] = experiment: Antiproliferative activity against human HCC2998 cells by SRB assay; format: functional; method in brief: as §2
HCT-15 = experiment: Antiproliferative activity against human HCT15 cells by SRB assay; format: functional; method in brief: as §2
HT-29 = experiment: Antiproliferative activity against human HT-29 cells by SRB assay; format: functional; method in brief: as §2
KM12 [7] = experiment: Antiproliferative activity against human KM12 cells by SRB assay; format: functional; method in brief: as §2
SF-295 = experiment: Antiproliferative activity against human SF295 cells by SRB assay; format: functional; method in brief: as §2
SK-MEL-2 [8] = experiment: Antiproliferative activity against human SK-MEL-2 cells by SRB assay; format: functional; method in brief: as §2
SK-MEL-28 [9] = experiment: Antiproliferative activity against human SK-MEL-28 cells by SRB assay; format: functional; method in brief: as §2
OVCAR-4 = experiment: Antiproliferative activity against human OVCAR4 cells by SRB assay; format: functional; method in brief: as §2
OVCAR-5 [10] = experiment: Antiproliferative activity against human OVCAR5 cells by SRB assay; format: functional; method in brief: as §2
SK-OV-3 = experiment: Antiproliferative activity against human SKOV3 cells by SRB assay; format: functional; method in brief: as §2
CAKI-1 [11] = experiment: Antiproliferative activity against human Caki1 cells by SRB assay; format: functional; method in brief: as §2
TK-10 = experiment: Antiproliferative activity against human TK10 cells by SRB assay; format: functional; method in brief: as §3
PC-3 [12] = experiment: Antiproliferative activity against human PC3 cells by SRB assay; format: functional; method in brief: as §2
MDA-MB-231 [13] = experiment: Antiproliferative activity against human MDA-MB-231 cells by SRB assay; format: functional; method in brief: as §2
CCRF-CEM = experiment: Cytotoxicity against human CCRF-CEM cells; format: cell-based
MOLT-4 [14] = experiment: Cytotoxicity against human MOLT4 cells; format: cell-based
EKVX [15] = experiment: Cytotoxicity against human EKVX cells; format: cell-based; method in brief: as §1
HOP-62 [16] = experiment: Cytotoxicity against human HOP62 cells; format: cell-based; method in brief: as §1
HOP-92 = experiment: Cytotoxicity against human HOP92 cells; format: cell-based
NCI-H226 [17] = experiment: Cytotoxicity against human NCI-H226 cells; format: cell-based
NCI-H522 [18] = experiment: Cytotoxicity against human NCI-H522 cells; format: cell-based; method in brief: as §1
HCC 2998 [19] = experiment: Cytotoxicity against human HCC2998 cells; format: cell-based; method in brief: as §1
HCT-116 = experiment: Cytotoxicity against human HCT116 cells; format: cell-based; method in brief: as §1
KM12 [20] = experiment: Cytotoxicity against human KM12 cells; format: cell-based
SNB-19 = experiment: Cytotoxicity against human SNB19 cells; format: cell-based
Method in brief: (§4)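 Screened by NCI in its in vitro disease-oriented human tumour cell line panel. Compounds tested at five concentrations (100, 10, 1.0, 0.1 and 0.01 μM). Growth read by sulforhodamine B (SRB) signal. GI50 is the concentration reducing growth of treated cells to half that of control cells during the drug incubation.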

SNB-75 = experiment: Cytotoxicity against human SNB75 cells; format: cell-based; method in brief: as §4
U-251 = experiment: Cytotoxicity against human U251 cells; format: cell-based; method in brief: as §4
Malme-3M = experiment: Cytotoxicity against human MALME-3M cells; format: cell-based; method in brief: as §1
M14 = experiment: Cytotoxicity against human M14 cells; format: cell-based
SK-MEL-2 [21] = experiment: Cytotoxicity against human SK-MEL-2 cells; format: cell-based; method in brief: as §1
SK-MEL-28 [22] = experiment: Cytotoxicity against human SK-MEL-28 cells; format: cell-based
SK-MEL-5 = experiment: Cytotoxicity against human SK-MEL-5 cells; format: cell-based
OVCAR-3 = experiment: Cytotoxicity against human OVCAR3 cells; format: cell-based; method in brief: as §1
OVCAR-5 [23] = experiment: Cytotoxicity against human OVCAR5 cells; format: cell-based; method in brief: as §1
A498 = experiment: Cytotoxicity against human A498 cells; format: cell-based
CAKI-1 [24] = experiment: Cytotoxicity against human Caki1 cells; format: cell-based
RXF 393 = experiment: Cytotoxicity against human RXF393 cells; format: cell-based; method in brief: as §1
SN12C = experiment: Cytotoxicity against human SN12C cells; format: cell-based; method in brief: as §4
PC-3 [25] = experiment: Cytotoxicity against human PC3 cells; format: cell-based
MCF7 = experiment: Cytotoxicity against human MCF7 cells; format: cell-based
MDA-MB-231 [26] = experiment: Cytotoxicity against human MDA-MB-231 cells; format: functional; method in brief: as §1
T47D = experiment: Cytotoxicity against human T47D cells; format: cell-based; method in brief: as §4
NCI/ADR-RES [27] = experiment: Antiproliferative activity against human NCI/ADR-RES cells by SRB assay; format: functional; method in brief: as §2
NCI/ADR-RES [28] = experiment: Cytotoxicity against human NCI/ADR-RES cells; format: cell-based; method in brief: as §1

CC(/C=C/c1ccccc1)n1cc(/C=C/C(=O)NO)nn1 (stereo not drawn)
IC50 (Histone deacetylase): 62 nM
GI50 (HL-60(TB)): 269 nM
GI50 (MOLT-4 [1]): 377 nM
GI50 (RPMI-8226): 407 nM
GI50 (SR): 385 nM
GI50 (EKVX [2]): 2090 nM
GI50 (HOP-62 [3]): 1340 nM
GI50 (NCI-H226 [4]): 2350 nM
GI50 (NCI-H23): 1250 nM
GI50 (NCI-H522 [5]): 173 nM
GI50 (COLO 205): 469 nM
GI50 (HCC 2998 [6]): 927 nM
GI50 (HCT-15): 2090 nM
GI50 (HT-29): 325 nM
GI50 (KM12 [7]): 1290 nM
GI50 (SF-295): 1060 nM
GI50 (SK-MEL-2 [8]): 614 nM
GI50 (SK-MEL-28 [9]): 819 nM
GI50 (OVCAR-4): 636 nM
GI50 (OVCAR-5 [10]): 488 nM
GI50 (SK-OV-3): 1170 nM
GI50 (CAKI-1 [11]): 401 nM
GI50 (TK-10): 582 nM
GI50 (PC-3 [12]): 890 nM
GI50 (MDA-MB-231 [13]): 1380 nM
LC50 (CCRF-CEM): > 100000 nM
LC50 (MOLT-4 [14]): > 100000 nM
LC50 (EKVX [15]): > 100000 nM
LC50 (HOP-62 [16]): 48200 nM
LC50 (HOP-92): 7530 nM
LC50 (NCI-H226 [17]): 71400 nM
LC50 (NCI-H522 [18]): 3620 nM
LC50 (HCC 2998 [19]): 6910 nM
LC50 (HCT-116): 3810 nM
LC50 (KM12 [20]): 6820 nM
LC50 (SNB-19): 37600 nM
LC50 (SNB-75): 33900 nM
LC50 (U-251): 4500 nM
LC50 (Malme-3M): 51900 nM
LC50 (M14): 9080 nM
LC50 (SK-MEL-2 [21]): 37000 nM
LC50 (SK-MEL-28 [22]): 24500 nM
LC50 (SK-MEL-5): 4520 nM
LC50 (OVCAR-3): 7330 nM
LC50 (OVCAR-5 [23]): > 100000 nM
LC50 (A498): 4830 nM
LC50 (CAKI-1 [24]): 34700 nM
LC50 (RXF 393): > 100000 nM
LC50 (SN12C): > 100000 nM
LC50 (PC-3 [25]): > 100000 nM
LC50 (MCF7): > 100000 nM
LC50 (MDA-MB-231 [26]): > 100000 nM
LC50 (T47D): 7630 nM

O=C(/C=C/c1cn(C(/C=C/c2ccccc2)Cc2ccccc2)nn1)NO (stereo not drawn)
IC50 (Histone deacetylase): 77 nM
GI50 (HL-60(TB)): 670 nM
GI50 (MOLT-4 [1]): 493 nM
GI50 (RPMI-8226): 743 nM
GI50 (SR): 624 nM
GI50 (EKVX [2]): 1460 nM
GI50 (HOP-62 [3]): 1440 nM
GI50 (NCI-H226 [4]): 2440 nM
GI50 (NCI-H23): 1510 nM
GI50 (NCI-H522 [5]): 386 nM
GI50 (COLO 205): 1100 nM
GI50 (HCC 2998 [6]): 1240 nM
GI50 (HCT-15): 1590 nM
GI50 (HT-29): 547 nM
GI50 (KM12 [7]): 1930 nM
GI50 (SF-295): 291 nM
GI50 (SK-MEL-2 [8]): 1890 nM
GI50 (SK-MEL-28 [9]): 1300 nM
GI50 (OVCAR-4): 1750 nM
GI50 (OVCAR-5 [10]): 426 nM
GI50 (NCI/ADR-RES [27]): 342 nM
GI50 (SK-OV-3): 1980 nM
GI50 (CAKI-1 [11]): 440 nM
GI50 (TK-10): 827 nM
GI50 (PC-3 [12]): 1520 nM
GI50 (MDA-MB-231 [13]): 2210 nM
LC50 (CCRF-CEM): > 100000 nM
LC50 (MOLT-4 [14]): > 100000 nM
LC50 (EKVX [15]): 87400 nM
LC50 (HOP-62 [16]): 18300 nM
LC50 (HOP-92): 11600 nM
LC50 (NCI-H226 [17]): 46800 nM
LC50 (NCI-H522 [18]): 6360 nM
LC50 (HCC 2998 [19]): 6120 nM
LC50 (HCT-116): 5970 nM
LC50 (KM12 [20]): 34200 nM
LC50 (SNB-19): 18800 nM
LC50 (SNB-75): 9830 nM
LC50 (U-251): 5840 nM
LC50 (Malme-3M): 28600 nM
LC50 (M14): 16500 nM
LC50 (SK-MEL-2 [21]): 49200 nM
LC50 (SK-MEL-28 [22]): 9400 nM
LC50 (SK-MEL-5): 5300 nM
LC50 (OVCAR-3): 8700 nM
LC50 (OVCAR-5 [23]): 22300 nM
LC50 (NCI/ADR-RES [28]): > 100000 nM
LC50 (A498): 5460 nM
LC50 (CAKI-1 [24]): 6250 nM
LC50 (RXF 393): 7610 nM
LC50 (SN12C): > 100000 nM
LC50 (PC-3 [25]): > 100000 nM
LC50 (MCF7): 93200 nM
LC50 (MDA-MB-231 [26]): 53900 nM
LC50 (T47D): 61700 nM
